In ChEMBL document CHEMBL4043125, “Design, synthesis, and pharmacological evaluation of a novel series of hormone sensitive lipase inhibitor” (Bioorg Med Chem, 2017):
Converted amounts (≈) assume the structure as drawn. The source made the active and inactive calls. No cut-off for these calls is given here.

Columns and labels:
Hormone-sensitive lipase [1] = target: T1, Hormone-sensitive lipase (Rattus norvegicus, UniProt P15304); experiment: Inhibition of HSL in rat adipocytes assessed as reduction in lipolysis by measuring glycerol concentration incubated for 30 mins by spectrophotometric analysis; format: cell-based
T1 sequence (P15304 whole entry): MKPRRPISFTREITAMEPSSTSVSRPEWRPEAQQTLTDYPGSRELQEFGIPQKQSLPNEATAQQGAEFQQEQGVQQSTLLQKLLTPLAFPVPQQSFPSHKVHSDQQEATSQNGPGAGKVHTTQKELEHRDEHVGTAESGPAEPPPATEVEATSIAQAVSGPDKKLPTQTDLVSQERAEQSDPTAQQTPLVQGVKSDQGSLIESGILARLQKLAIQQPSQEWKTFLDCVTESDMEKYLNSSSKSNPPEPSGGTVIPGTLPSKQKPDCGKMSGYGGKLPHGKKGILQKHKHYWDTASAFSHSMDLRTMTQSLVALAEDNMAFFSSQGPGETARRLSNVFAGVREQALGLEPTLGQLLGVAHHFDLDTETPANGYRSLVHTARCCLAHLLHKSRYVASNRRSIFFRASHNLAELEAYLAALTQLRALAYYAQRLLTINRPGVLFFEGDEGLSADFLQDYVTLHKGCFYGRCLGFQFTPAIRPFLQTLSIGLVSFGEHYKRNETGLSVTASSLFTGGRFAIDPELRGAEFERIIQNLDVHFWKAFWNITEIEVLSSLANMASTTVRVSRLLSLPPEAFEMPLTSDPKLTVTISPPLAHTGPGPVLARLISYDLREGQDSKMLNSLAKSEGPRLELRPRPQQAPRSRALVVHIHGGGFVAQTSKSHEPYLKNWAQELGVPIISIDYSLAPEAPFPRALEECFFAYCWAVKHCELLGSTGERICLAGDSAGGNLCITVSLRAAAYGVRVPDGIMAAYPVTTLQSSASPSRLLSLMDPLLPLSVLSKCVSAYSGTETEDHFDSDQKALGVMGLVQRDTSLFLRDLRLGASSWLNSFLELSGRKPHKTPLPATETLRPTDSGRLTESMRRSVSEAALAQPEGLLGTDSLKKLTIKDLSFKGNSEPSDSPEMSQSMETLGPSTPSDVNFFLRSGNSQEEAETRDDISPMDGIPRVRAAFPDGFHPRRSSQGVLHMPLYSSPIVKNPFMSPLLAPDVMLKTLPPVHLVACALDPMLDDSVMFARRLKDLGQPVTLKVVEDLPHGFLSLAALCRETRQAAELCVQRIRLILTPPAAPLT
In short: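 Rat subcutaneous white adipocytes, differentiated 7 days, washed in lipolysis buffer (pH 7.0, with glucose, HEPES, adenosine, 1% BSA). Compound dilutions in DMSO added, 30 min at 37°C, 5% CO2. Supernatant glycerol measured with a free glycerol kit at 540 nm. Triplicate; IC50 from nonlinear curve fitting.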

[2] = target: Cholinesterase (Homo sapiens) (UniProt P06276); experiment: Inhibition of BuChE (unknown origin) at 10 uM using S-butyrylthiocholin iodide as substrate preincubated for 10 mins followed by substrate addition measured after 15 mins by spectrophotometric analysis relative to control
Cholinesterase (Homo sapiens), sequence (P06276 whole entry): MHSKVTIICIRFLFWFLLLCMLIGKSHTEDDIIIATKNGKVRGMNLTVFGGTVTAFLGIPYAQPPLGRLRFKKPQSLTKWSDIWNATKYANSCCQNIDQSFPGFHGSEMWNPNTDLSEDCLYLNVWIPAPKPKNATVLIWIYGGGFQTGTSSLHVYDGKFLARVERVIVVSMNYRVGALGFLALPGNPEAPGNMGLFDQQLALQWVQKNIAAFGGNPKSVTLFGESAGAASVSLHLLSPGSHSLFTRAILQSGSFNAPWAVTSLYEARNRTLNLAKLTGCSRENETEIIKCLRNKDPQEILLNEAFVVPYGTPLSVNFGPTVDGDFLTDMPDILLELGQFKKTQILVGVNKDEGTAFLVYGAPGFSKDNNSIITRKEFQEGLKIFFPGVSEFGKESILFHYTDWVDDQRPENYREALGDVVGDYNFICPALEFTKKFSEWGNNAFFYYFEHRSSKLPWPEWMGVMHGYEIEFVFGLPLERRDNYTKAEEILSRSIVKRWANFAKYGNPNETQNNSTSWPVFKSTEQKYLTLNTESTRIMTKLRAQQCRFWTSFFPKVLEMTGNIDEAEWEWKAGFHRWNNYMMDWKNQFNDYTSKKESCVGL
In short: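 Enzyme (100 U/mL) preincubated with inhibitor 10 min at room temperature, then mixed with 0.1 M potassium phosphate-HCl pH 8.0, S-butyrylthiocholin iodide (final 1000 μM) and DTNB; incubated 15 min at 37°C with shaking. Absorbance at 405 nm read at 0 and 15 min. Tested at 1, 10 and 100 μM.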

[3] = target: Acetylcholinesterase (Homo sapiens) (UniProt P22303); experiment: Inhibition of AChE (unknown origin) at 10 uM using acetylthiocholine iodide as substrate preincubated for 10 mins followed by substrate addition measured after 15 mins by spectrophotometric analysis relative to control
Acetylcholinesterase (Homo sapiens), sequence (P22303 whole entry): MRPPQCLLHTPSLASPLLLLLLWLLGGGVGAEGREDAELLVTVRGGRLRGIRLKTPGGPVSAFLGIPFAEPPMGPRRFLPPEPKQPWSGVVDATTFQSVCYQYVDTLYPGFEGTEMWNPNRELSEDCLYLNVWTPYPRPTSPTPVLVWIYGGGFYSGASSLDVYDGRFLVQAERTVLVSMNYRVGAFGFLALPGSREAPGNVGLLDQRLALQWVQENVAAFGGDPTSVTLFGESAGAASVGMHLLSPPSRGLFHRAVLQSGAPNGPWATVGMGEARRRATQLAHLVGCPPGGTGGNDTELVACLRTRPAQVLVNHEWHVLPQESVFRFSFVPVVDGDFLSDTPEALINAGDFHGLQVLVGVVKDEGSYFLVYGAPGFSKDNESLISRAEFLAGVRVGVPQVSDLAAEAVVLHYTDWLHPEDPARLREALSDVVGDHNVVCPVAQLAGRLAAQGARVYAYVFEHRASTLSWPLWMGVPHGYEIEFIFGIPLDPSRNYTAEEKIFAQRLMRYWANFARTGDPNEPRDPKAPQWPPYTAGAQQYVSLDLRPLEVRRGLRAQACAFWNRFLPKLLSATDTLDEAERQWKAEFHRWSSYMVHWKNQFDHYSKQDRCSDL
In short: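 Enzyme (100 U/mL) preincubated with inhibitor 10 min at room temperature, then mixed with 0.1 M potassium phosphate-HCl pH 8.0, acetylthiocholin iodide (final 500 μM) and DTNB; incubated 15 min at 37°C with shaking. Absorbance at 405 nm read at 0 and 15 min. Tested at 1, 10 and 100 μM.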

Hormone-sensitive lipase [4] = target: T2, Hormone-sensitive lipase (Homo sapiens, UniProt Q05469); experiment: Inhibition of recombinant human HSL expressed in baculovirus infected sf9 insect cells using PNPB as substrate after 5 mins by spectrophotometric analysis
T2 sequence (Q05469 whole entry): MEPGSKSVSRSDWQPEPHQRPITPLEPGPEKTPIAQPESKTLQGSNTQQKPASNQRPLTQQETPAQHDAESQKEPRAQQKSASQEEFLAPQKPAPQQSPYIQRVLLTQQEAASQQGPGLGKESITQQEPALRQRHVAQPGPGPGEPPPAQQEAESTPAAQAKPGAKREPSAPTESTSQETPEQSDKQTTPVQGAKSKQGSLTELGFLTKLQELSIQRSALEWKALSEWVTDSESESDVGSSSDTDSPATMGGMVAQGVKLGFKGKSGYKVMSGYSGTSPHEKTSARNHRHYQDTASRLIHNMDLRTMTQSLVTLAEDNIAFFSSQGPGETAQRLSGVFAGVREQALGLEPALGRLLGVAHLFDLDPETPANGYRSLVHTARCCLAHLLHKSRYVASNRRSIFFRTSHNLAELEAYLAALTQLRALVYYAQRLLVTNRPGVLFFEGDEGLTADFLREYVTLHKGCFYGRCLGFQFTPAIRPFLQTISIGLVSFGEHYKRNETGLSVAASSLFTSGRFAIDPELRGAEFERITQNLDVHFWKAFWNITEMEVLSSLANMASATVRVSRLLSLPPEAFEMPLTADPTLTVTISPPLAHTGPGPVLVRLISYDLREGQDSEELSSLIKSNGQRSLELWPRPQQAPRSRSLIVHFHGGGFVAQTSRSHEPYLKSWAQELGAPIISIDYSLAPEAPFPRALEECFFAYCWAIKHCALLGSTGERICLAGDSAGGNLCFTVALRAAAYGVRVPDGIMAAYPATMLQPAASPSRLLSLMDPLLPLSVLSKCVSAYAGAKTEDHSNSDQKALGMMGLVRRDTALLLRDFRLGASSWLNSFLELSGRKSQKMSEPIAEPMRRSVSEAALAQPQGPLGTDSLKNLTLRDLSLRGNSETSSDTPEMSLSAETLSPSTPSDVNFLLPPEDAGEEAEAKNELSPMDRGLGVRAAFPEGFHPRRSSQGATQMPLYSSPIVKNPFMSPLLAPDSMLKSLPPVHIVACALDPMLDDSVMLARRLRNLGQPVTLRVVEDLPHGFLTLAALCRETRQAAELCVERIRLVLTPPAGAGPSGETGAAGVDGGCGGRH

Rattus norvegicus [5] = experiment: Antilipolytic activity in Wistar rat assessed as reduction in plasma glycerol AUC (0 to 7 hrs) at 10 mg/kg, po by spectrophotometric analysis; format: functional, organism-based
In short: (§1)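 Male Wistar rats, 8 weeks, fasted overnight. Dosed orally in 0.5% (w/v) methylcellulose, with vehicle controls (n = 4) and treated groups (n = 3). Tail-vein EDTA blood taken pre-dose and at 0.5, 1, 3, 5, 7 h. Plasma glycerol read with a free glycerol kit. Reduction in glycerol AUC0–7h versus vehicle expressed relative to a reference inhibitor group; mean ± SEM.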

[6] = Aqueous solubility of the compound in Japanese pharmacopoeia second fluid at pH 6.8 after 4 hrs by HPLC/UV analysis; format: physicochemical
In short: (§2)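 Solubility: DMSO sample solution freeze-dried. Residue stirred at 1700 rpm for 4 h in JP first fluid (pH 1.2), JP second fluid (pH 6.8) or FaSSIF. Filtered, filtrate diluted in DMSO, quantified by HPLC-UV against a per-sample calibration curve.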

[7] = Aqueous solubility of the compound in FaSSIF after 4 hrs by HPLC/UV analysis; format: physicochemical; in short: as §2
Rattus norvegicus [8] = experiment: Antilipolytic activity in Wistar rat assessed as reduction in plasma glycerol AUC (0 to 7 hrs) at 1 mg/kg, po by spectrophotometric analysis relative to control; format: functional; design: scale not given: the % may be the effect or the level left; in short: as §1
[9] = AUC (0 to 7 hrs) in rat at 3 mg/kg, po by LC-MS/MS analysis; format: ADME, organism-based; design: time < 7 hr, dose 3 mg/kg, route oral; conditions: in vivo
[10] = Aqueous solubility of the compound in Japanese pharmacopoeia first fluid at pH 1.2 after 4 hrs by HPLC/UV analysis; format: physicochemical; in short: as §2
[11] = Effective permeability of the compound in prisma HT buffer at 10 mM at pH 7.4 after 4 hrs by PAMPA; format: physicochemical; conditions: read-out: Peff
In short: (§3)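 PAMPA: filter coated with GIT-0 lipid. 10 mM DMSO stock diluted into Prisma HT buffer to give 5 µM donor solution (0.05% DMSO) at pH 5.0 or 7.4. Acceptor sink buffer used. Incubated 4 h at 25°C. Both compartments quantified by LC-MS/MS to derive the permeability coefficient.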

[12] = Effective permeability of the compound in prisma HT buffer at 10 mM at pH 5 after 4 hrs by PAMPA; format: physicochemical; conditions: read-out: Peff; in short: as §3
[13] = Cmax in rat at 3 mg/kg, po by LC-MS/MS analysis; format: ADME, organism-based; design: dose 3 mg/kg, route oral; conditions: in vivo
[14] = 1-octanol/phosphate buffered saline distribution coefficient, log D of the compound at 200 uM at pH 7.4 after 30 mins by shake flask based HPLC/LC-MS analysis; format: physicochemical
In short: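 Shake-flask LogD: PBS and 1-octanol pre-saturated by shaking and standing overnight. Compound at 200 μM in either phase, equal volume of the other added, shaken 30 min at room temperature, centrifuged 2100 g 5 min. Both phases quantified by HPLC and LC-MS. LogD7.4 = log(octanol peak area/PBS peak area).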

| Structure (SMILES) | IC50 (Hormone-sensitive lipase [1]) [nM] | inhibition [2] [%] | inhibition [3] [%] | also measured |
| --- | --- | --- | --- | --- |
| O=C(Cc1ccccc1B(O)O)N1CCC(Oc2ccc(C(F)(F)F)cc2)CC1 | 130 | 72 | 9 |  |
| O=C(Cc1ccccc1B(O)O)N1CCC(Oc2ccc(C(F)(F)F)nc2)CC1 | 180 | 62 | 6 |  |
| CN(C)C(=O)c1ccc(OC2CCN(C(=O)Cc3ccccc3B(O)O)CC2)nc1 |  |  |  | IC50 (Hormone-sensitive lipase [4]): > 5000 nM |
| O=C(Cc1ccccc1B(O)O)N1CCC(COc2ccc(C(F)(F)F)cn2)CC1 | 260 |  |  |  |
| O=C(Oc1ccc(Oc2ccc(C(F)(F)F)cn2)cc1)N1CCC(O)CC1 |  |  |  | Activity (Rattus norvegicus [5]): Active |
| O=C(Cc1ccccc1B(O)O)N1CCC(Oc2ccc(C(F)(F)F)cn2)CC1 | 80 | 46 | 7 |  |
| O=C(Cc1ccc(Cl)cc1B(O)O)N1CCC(Oc2ccc(C(F)(F)F)cn2)CC1 | 24 | 5 | 8 |  |
| OB(O)c1ccccc1CN1CCC(Oc2ccc(C(F)(F)F)cn2)CC1 | 1400 |  |  |  |
| O=C(Cc1ccc(F)cc1B(O)O)N1CCC(Oc2ccc(C(F)(F)F)cn2)CC1 |  | 2 | 7 | solubility at 4 h [6]: 84 µg/mL (≈ 197 µM); solubility at 4 h [7]: 99 µg/mL (≈ 232 µM); Activity (Rattus norvegicus [8]): 22%; AUC(0-t) at 7 h [9]: 3180 ng·h/mL; solubility at 4 h [10]: 190 µg/mL (≈ 446 µM); Papp at 4 h, 10000 µM [11]: > 50 ×10⁻⁶ cm/s; Papp at 4 h, 10000 µM [12]: > 50 ×10⁻⁶ cm/s; Cmax [13]: 650 ng/mL; logD at 0.5 h, 200 µM [14]: 3.7 |
| O=C(C(O)c1ccccc1B(O)O)N1CCC(Oc2ccc(C(F)(F)F)cn2)CC1 (configuration not stated) | 280 | 4 | -4 |  |
| O=C(Nc1ccc(Cl)cc1B(O)O)c1ccc(Oc2ccc(C(F)(F)F)cc2)nc1 | 110 |  |  | solubility at 4 h [6]: 1.5 µg/mL (≈ 3.44 µM); solubility at 4 h [7]: 12 µg/mL (≈ 27.5 µM); solubility at 4 h [10]: 1.8 µg/mL (≈ 4.12 µM); logD at 0.5 h, 200 µM [14]: 4.3 |
| O=C(CCc1ccccc1B(O)O)N1CCC(Oc2ccc(C(F)(F)F)cn2)CC1 | 1400 |  |  |  |
| COc1ccc(CC(=O)N2CCC(Oc3ccc(C(F)(F)F)cn3)CC2)c(B(O)O)c1 | 45 | -4 | 9 |  |
| O=C(Nc1ccccc1B(O)O)c1ccc(Oc2ccc(C(F)(F)F)cn2)cn1 | 1100 |  |  |  |
| O=C(Nc1ccccc1B(O)O)c1ccc(Oc2ccc(C(F)(F)F)cn2)cc1 | 470 |  |  | logD at 0.5 h, 200 µM [14]: 3.2 |
